System: U2OS
Experiment: Multiplex assay against U2OS
Assay type: toxicity, cell-based
Conditions: human
Outline: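 Cells were classed with CellPathfinder machine-learning gating, first as Hoechst high-intensity objects or normal cells, then (normal cells) as healthy, pyknosed or fragmented nuclei, and finally (pyknosed cells) as mitotic or apoptotic. Staining of live cells at seeding used Hoechst33342, BioTracker Green Microtubule Cytoskeleton Dye, MitoTracker Red and Annexin V Alexa Fluor 680, with imaging on a CQ1 microscope at 37°C and 5% CO2 after compound addition. Tubulin, mitochondrial-mass and membrane-permeability phenotypes are per cents of healthy-nucleus cells.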

[1] = 12 h, 1 µM, compound concentration 1 uM, replicate 1
[2] = 12 h, 1 µM, compound concentration 1 uM, replicate 2
[3] = 12 h, 10 µM, compound concentration 10 uM, replicate 1
[4] = 12 h, 10 µM, compound concentration 10 uM, replicate 2
[5] = 24 h, 1 µM, compound concentration 1 uM, replicate 1
[6] = 24 h, 1 µM, compound concentration 1 uM, replicate 2
[7] = 24 h, 10 µM, compound concentration 10 uM, replicate 1
[8] = 24 h, 10 µM, compound concentration 10 uM, replicate 2
[9] = 48 h, 1 µM, compound concentration 1 uM, replicate 1
[10] = 48 h, 1 µM, compound concentration 1 uM, replicate 2
[11] = 48 h, 10 µM, compound concentration 10 uM, replicate 1
[12] = 48 h, 10 µM, compound concentration 10 uM, replicate 2

## N#Cc1c(Oc2cccc(OS(=O)(=O)CCCC(F)(F)F)c2)cccc1C(F)(F)F
[1]
  Population Apoptotic (%): 77%
  Population Fragmented Nuclei (%): 27%
  Population Healthy Nuclei (%): 61%
  Population Hoechst High Intensity Objects (%): 3%
  Population Membrane Permeable-Phenotype (%): 4%
  Population Mitochondria Different-Phenotype (%): 2%
  Population Mitotic Cells (%): 22%
  Population Normal (%): 96%
  Population Pyknosed Nuclei (%): 10%
  Population Tubulin-Different-Phenotype (%): 0%
  Total Cell Count: 220
[2]
  Population Apoptotic (%): 81%
  Population Fragmented Nuclei (%): 12%
  Population Healthy Nuclei (%): 76%
  Population Hoechst High Intensity Objects (%): 0%
  Population Membrane Permeable-Phenotype (%): 7%
  Population Mitochondria Different-Phenotype (%): 7%
  Population Mitotic Cells (%): 18%
  Population Normal (%): 99%
  Population Tubulin-Different-Phenotype (%): 8%
  Total Cell Count: 109
[3]
  Population Apoptotic (%): 78%
  Population Fragmented Nuclei (%): 27%
  Population Healthy Nuclei (%): 63%
  Population Hoechst High Intensity Objects (%): 3%
  Population Membrane Permeable-Phenotype (%): 11%
  Population Mitochondria Different-Phenotype (%): 8%
  Population Mitotic Cells (%): 21%
  Population Normal (%): 96%
  Population Pyknosed Nuclei (%): 8%
  Population Tubulin-Different-Phenotype (%): 7%
  Total Cell Count: 222
[4]
  Population Apoptotic (%): 90%
  Population Fragmented Nuclei (%): 14%
  Population Healthy Nuclei (%): 75%
  Population Hoechst High Intensity Objects (%): 0%
  Population Membrane Permeable-Phenotype (%): 21%
  Population Mitochondria Different-Phenotype (%): 4%
  Population Mitotic Cells (%): 9%
  Population Normal (%): 99%
  Population Pyknosed Nuclei (%): 9%
  Total Cell Count: 112
[5]
  Population Apoptotic (%): 75%
  Population Fragmented Nuclei (%): 25%
  Population Healthy Nuclei (%): 61%
  Population Hoechst High Intensity Objects (%): 2%
  Population Membrane Permeable-Phenotype (%): 4%
  Population Mitochondria Different-Phenotype (%): 2%
  Population Mitotic Cells (%): 24%
  Population Normal (%): 97%
  Population Pyknosed Nuclei (%): 12%
  Population Tubulin-Different-Phenotype (%): 3%
  Total Cell Count: 263
[6]
  Population Apoptotic (%): 90%
  Population Fragmented Nuclei (%): 12%
  Population Healthy Nuclei (%): 79%
  Population Hoechst High Intensity Objects (%): 1%
  Population Membrane Permeable-Phenotype (%): 11%
  Population Mitochondria Different-Phenotype (%): 3%
  Population Mitotic Cells (%): 10%
  Population Normal (%): 98%
  Population Pyknosed Nuclei (%): 7%
  Population Tubulin-Different-Phenotype (%): 7%
  Total Cell Count: 130
[7]
  Population Apoptotic (%): 66%
  Population Fragmented Nuclei (%): 26%
  Population Healthy Nuclei (%): 66%
  Population Hoechst High Intensity Objects (%): 6%
  Population Membrane Permeable-Phenotype (%): 10%
  Population Mitochondria Different-Phenotype (%): 8%
  Population Mitotic Cells (%): 33%
  Population Normal (%): 93%
  Population Pyknosed Nuclei (%): 7%
  Population Tubulin-Different-Phenotype (%): 5%
  Total Cell Count: 252
[8]
  Population Fragmented Nuclei (%): 9%
  Population Healthy Nuclei (%): 83%
  Population Hoechst High Intensity Objects (%): 3%
  Population Membrane Permeable-Phenotype (%): 11%
  Population Mitochondria Different-Phenotype (%): 0%
  Population Normal (%): 96%
  Population Tubulin-Different-Phenotype (%): 7%
  Total Cell Count: 130
[9]
  Population Apoptotic (%): 87%
  Population Fragmented Nuclei (%): 17%
  Population Healthy Nuclei (%): 70%
  Population Hoechst High Intensity Objects (%): 3%
  Population Membrane Permeable-Phenotype (%): 4%
  Population Mitochondria Different-Phenotype (%): 0%
  Population Mitotic Cells (%): 12%
  Population Normal (%): 96%
  Population Pyknosed Nuclei (%): 11%
  Population Tubulin-Different-Phenotype (%): 3%
  Total Cell Count: 361
[10]
  Population Apoptotic (%): 100%
  Population Fragmented Nuclei (%): 16%
  Population Healthy Nuclei (%): 73%
  Population Hoechst High Intensity Objects (%): 2%
  Population Membrane Permeable-Phenotype (%): 9%
  Population Mitochondria Different-Phenotype (%): 4%
  Population Mitotic Cells (%): 0%
  Population Normal (%): 97%
  Population Pyknosed Nuclei (%): 9%
  Population Tubulin-Different-Phenotype (%): 7%
  Total Cell Count: 195
[11]
  Population Apoptotic (%): 91%
  Population Fragmented Nuclei (%): 23%
  Population Healthy Nuclei (%): 64%
  Population Hoechst High Intensity Objects (%): 4%
  Population Membrane Permeable-Phenotype (%): 10%
  Population Mitochondria Different-Phenotype (%): 6%
  Population Mitotic Cells (%): 8%
  Population Normal (%): 95%
  Population Pyknosed Nuclei (%): 11%
  Population Tubulin-Different-Phenotype (%): 6%
  Total Cell Count: 328
[12]
  Population Apoptotic (%): 100%
  Population Fragmented Nuclei (%): 11%
  Population Healthy Nuclei (%): 77%
  Population Hoechst High Intensity Objects (%): 3%
  Population Membrane Permeable-Phenotype (%): 13%
  Population Mitochondria Different-Phenotype (%): 4%
  Population Mitotic Cells (%): 0%
  Population Normal (%): 96%
  Population Pyknosed Nuclei (%): 10%
  Population Tubulin-Different-Phenotype (%): 7%
  Total Cell Count: 184

From ChEMBL document CHEMBL5058577, “EUbOPEN Chemogenomics Library 2 (Multiplex)” (2022)
